≈ marks a conversion by molar mass, not a printed value. Where “and” joins values, the source holds several entries; their conditions need not be identical. Equal values may be shown once.
How the values were obtained:
[1] = target: T1, Thyroid hormone receptor alpha (Homo sapiens, UniProt P10827); experiment: Displacement of labeled SRC2-2 from human TRalpha by FP assay
T1 sequence (P10827 whole entry): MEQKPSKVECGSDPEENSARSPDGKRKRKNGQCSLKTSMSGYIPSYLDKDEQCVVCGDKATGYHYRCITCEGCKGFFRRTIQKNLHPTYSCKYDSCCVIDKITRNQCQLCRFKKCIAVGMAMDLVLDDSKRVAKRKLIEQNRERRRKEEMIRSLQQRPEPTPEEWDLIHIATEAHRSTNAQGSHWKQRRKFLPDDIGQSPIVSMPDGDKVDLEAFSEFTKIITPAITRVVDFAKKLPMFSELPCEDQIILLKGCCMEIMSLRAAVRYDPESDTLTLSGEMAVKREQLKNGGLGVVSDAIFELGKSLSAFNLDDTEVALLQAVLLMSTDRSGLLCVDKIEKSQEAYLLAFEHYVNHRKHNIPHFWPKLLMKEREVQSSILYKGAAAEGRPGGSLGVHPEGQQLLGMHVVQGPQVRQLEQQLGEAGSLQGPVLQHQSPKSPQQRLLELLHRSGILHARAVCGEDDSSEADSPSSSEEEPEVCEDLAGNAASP

[2] = target: T2, Thyroid hormone receptor beta (Homo sapiens, UniProt P10828); experiment: Displacement of labeled SRC2-2 from human TRbeta expressed in BL21 (DE3) cells FP assay; format: cell-based
T2 sequence (P10828 whole entry): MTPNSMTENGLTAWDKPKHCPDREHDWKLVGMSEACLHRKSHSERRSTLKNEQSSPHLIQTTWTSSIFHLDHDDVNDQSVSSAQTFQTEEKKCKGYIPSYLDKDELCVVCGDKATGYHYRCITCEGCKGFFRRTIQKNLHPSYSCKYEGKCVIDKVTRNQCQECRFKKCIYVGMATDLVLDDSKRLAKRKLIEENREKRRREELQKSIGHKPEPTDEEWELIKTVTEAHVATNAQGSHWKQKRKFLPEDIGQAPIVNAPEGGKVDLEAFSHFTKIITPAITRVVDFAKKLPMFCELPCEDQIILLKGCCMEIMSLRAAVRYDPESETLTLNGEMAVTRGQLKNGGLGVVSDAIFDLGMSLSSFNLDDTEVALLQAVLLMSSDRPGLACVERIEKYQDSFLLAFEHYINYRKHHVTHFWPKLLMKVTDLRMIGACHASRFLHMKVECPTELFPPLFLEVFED
How it was run: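 Competitive fluorescence polarization. Assay liquid was PBS containing 5% DMSO. For TRβ, hTRβ1 LBD (His6, T209-D461) was expressed in BL21 (DE3).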

ARO = experiment: Cytotoxicity against human ARO cells after 48 hrs by MTS assay; format: functional; settings: read-out: LD50 (the source's name)
U2OS = experiment: Cytotoxicity against human U2OS cells after 48 hrs by MTS assay; format: functional; settings: read-out: LD50 (the source's name)
physchem = settings: PBS
[3] = Permeability across artificial membrane at pH 7.4 by PAMPA assay

CCCCCCc1ccc(NC(=O)CCC(=O)O)cc1
IC50 [1]: > 100 µM
IC50 [2]: > 100 µM

CCCCCCc1ccc(C(=O)CCN(C)CCc2ccccc2)cc1
IC50 [1]: 3.6 µM
IC50 [2]: 1.5 µM
CC50 (ARO; Homo sapiens, ARO, 48 h): 2.5 µM
CC50 (U2OS; Homo sapiens, U2OS, 48 h): 18.4 µM
solubility (physchem): 15 µM (≈ 5.27 µg/mL)

CCCCCCc1ccc(C(=O)CF)cc1
IC50 [1]: > 100 µM
IC50 [2]: > 100 µM
CC50 (ARO; Homo sapiens, ARO, 48 h): 2.4 µM
CC50 (U2OS; Homo sapiens, U2OS, 48 h): 69 µM
solubility (physchem): 95 µM (≈ 21.1 µg/mL)

C=CC(=O)c1ccc(CC(C)(C)C)cc1
IC50 [1]: 69.6 µM
IC50 [2]: 43.5 µM
CC50 (ARO; Homo sapiens, ARO, 48 h): 5.8 µM
CC50 (U2OS; Homo sapiens, U2OS, 48 h): 27.5 µM

CCCCCCc1ccc(C(=O)CCBr)cc1
IC50 [1]: 4.2 µM
IC50 [2]: 3 µM
CC50 (ARO; Homo sapiens, ARO, 48 h): 40.1 µM
CC50 (U2OS; Homo sapiens, U2OS, 48 h): 17 µM
solubility (physchem): 85 µM (≈ 25.3 µg/mL)

C=CC(=O)Oc1ccc(CCCCC)cc1
IC50 [1]: > 100 µM
IC50 [2]: 55.8 µM
CC50 (ARO; Homo sapiens, ARO, 48 h): 21.2 µM
CC50 (U2OS; Homo sapiens, U2OS, 48 h): 36.5 µM

C=CC(=O)c1ccc(CCCCCCCC)cc1
IC50 [1]: 21.4 µM
IC50 [2]: 11.4 µM
CC50 (ARO; Homo sapiens, ARO, 48 h): 111 µM
CC50 (U2OS; Homo sapiens, U2OS, 48 h): 50.5 µM

CCCCCCc1ccc(C(=O)CCN(C)Cc2ccco2)cc1
IC50 [1]: 22.6 µM
IC50 [2]: 12.1 µM

C=CC(=O)c1ccc(CCCCC)cc1
IC50 [1]: 60.9 µM
IC50 [2]: 33.9 µM
CC50 (ARO; Homo sapiens, ARO, 48 h): 20 µM
CC50 (U2OS; Homo sapiens, U2OS, 48 h): 22.7 µM

C=C(C)C(=O)c1ccc(CCCCCCC)cc1
IC50 [1]: 52.9 µM
IC50 [2]: 23.2 µM
CC50 (ARO; Homo sapiens, ARO, 48 h): 10.7 µM
CC50 (U2OS; Homo sapiens, U2OS, 48 h): 18.7 µM
Papp [3]: 43 ×10⁻⁶ cm/s
solubility (physchem): 37 µM (≈ 9.04 µg/mL)

C=CC(=O)Nc1ccc(CCCCCC)cc1
IC50 [1]: 21.6 µM
IC50 [2]: 17.9 µM
CC50 (ARO; Homo sapiens, ARO, 48 h): 113 µM
CC50 (U2OS; Homo sapiens, U2OS, 48 h): 66.5 µM
Papp [3]: 833 ×10⁻⁶ cm/s
solubility (physchem): 47 µM (≈ 10.9 µg/mL)

CCCCCCc1ccc(NC(=O)C=C(C)C)cc1
IC50 [1]: > 100 µM
IC50 [2]: > 100 µM
CC50 (ARO; Homo sapiens, ARO, 48 h): > 200 µM
CC50 (U2OS; Homo sapiens, U2OS, 48 h): > 200 µM
Papp [3]: 98 ×10⁻⁶ cm/s
solubility (physchem): 37 µM (≈ 9.6 µg/mL)

CCCCCCc1ccc(C(=O)CCl)cc1
IC50 [1]: 47.7 µM
IC50 [2]: 23.1 µM

CCCCCCc1ccc(C(=O)CCN(C(C)C)C(C)C)cc1
IC50 [1]: 4.1 µM
IC50 [2]: 2 µM
CC50 (ARO; Homo sapiens, ARO, 48 h): 15.4 µM
CC50 (U2OS; Homo sapiens, U2OS, 48 h): 20.7 µM
solubility (physchem): 55 µM (≈ 17.5 µg/mL)

C=CC(=O)Oc1ccccc1CCCCCC
IC50 [1]: 39.1 µM
IC50 [2]: 8.2 µM
CC50 (ARO; Homo sapiens, ARO, 48 h): 14.6 µM
CC50 (U2OS; Homo sapiens, U2OS, 48 h): 19.4 µM

C#CC(=O)Nc1ccc(CCCCCC)cc1
IC50 [1]: 68.9 µM
IC50 [2]: 35.1 µM
CC50 (ARO; Homo sapiens, ARO, 48 h): 8 µM
CC50 (U2OS; Homo sapiens, U2OS, 48 h): 17.1 µM
Papp [3]: 621 ×10⁻⁶ cm/s
solubility (physchem): 60 µM (≈ 13.8 µg/mL)

CCCCCCc1ccc(C(=O)C2CO2)cc1 (stereo not given)
IC50 [1]: 47.7 µM
IC50 [2]: 23.1 µM
CC50 (ARO; Homo sapiens, ARO, 48 h): > 200 µM
CC50 (U2OS; Homo sapiens, U2OS, 48 h): 58 µM
permeability [3]: 1117 10^-6 cm/s
solubility (physchem): 204 µM (≈ 47.4 µg/mL)

C=C(CC(=O)Nc1ccc(CCCCCC)cc1)C(=O)O
IC50 [1]: > 100 µM
IC50 [2]: > 100 µM
CC50 (ARO; Homo sapiens, ARO, 48 h): 183 µM
CC50 (U2OS; Homo sapiens, U2OS, 48 h): 124 µM
Papp [3]: 57 ×10⁻⁶ cm/s
solubility (physchem): 286 µM (≈ 82.8 µg/mL)

CCCCCCc1ccc(NC(=O)/C=C/c2ccccc2)cc1
IC50 [1]: > 100 µM
IC50 [2]: > 100 µM

CCCCCCc1ccc(C(=O)/C=C\C(=O)O)cc1
IC50 [1]: 19.2 µM
IC50 [2]: 17.7 µM
CC50 (ARO; Homo sapiens, ARO, 48 h): 5.5 µM
CC50 (U2OS; Homo sapiens, U2OS, 48 h): 57.4 µM
Papp [3]: 66 ×10⁻⁶ cm/s
solubility (physchem): 252 µM (≈ 65.6 µg/mL)

CCCCCCc1ccc(C(=O)CCN2CCC(C(=O)OC)CC2)cc1
IC50 [1]: 6.3 µM
IC50 [2]: 3.9 µM
CC50 (ARO; Homo sapiens, ARO, 48 h): 8.2 µM
CC50 (U2OS; Homo sapiens, U2OS, 48 h): 19.7 µM
Papp [3]: 145 ×10⁻⁶ cm/s
solubility (physchem): 27 µM (≈ 9.71 µg/mL)

CCCCCCc1ccc(C(=O)CCN(C)C)cc1
IC50 [2]: 4.3 µM

CCCCCCc1ccc(C(=O)CCN2CCOCC2)cc1
IC50 [1]: 4.1 µM
IC50 [2]: 2.7 µM
CC50 (ARO; Homo sapiens, ARO, 48 h): 7.2 µM
CC50 (U2OS; Homo sapiens, U2OS, 48 h): 20.8 µM
permeability [3]: 1210 10^-6 cm/s
solubility (physchem): 110 µM (≈ 33.4 µg/mL)

C/C=C/C(=O)c1ccc(CCCCCCC)cc1
IC50 [1]: 18.9 µM
IC50 [2]: 7.6 µM
CC50 (ARO; Homo sapiens, ARO, 48 h): 1.4 µM
CC50 (U2OS; Homo sapiens, U2OS, 48 h): 11.6 µM
Papp [3]: 7 ×10⁻⁶ cm/s
solubility (physchem): 41 µM (≈ 10 µg/mL)

CCCCCCc1ccc(C(=O)CC)cc1
IC50 [1]: > 100 µM
IC50 [2]: > 100 µM

CCCCCCc1ccc(C(=O)CCN(C)CCO)cc1
IC50 [1]: 3 µM
IC50 [2]: 1.6 µM
CC50 (ARO; Homo sapiens, ARO, 48 h): 13.2 µM
CC50 (U2OS; Homo sapiens, U2OS, 48 h): 13.2 µM
solubility (physchem): 97 µM (≈ 28.3 µg/mL)

C/C=C(\C)C(=O)c1ccc(CCCCCCC)cc1
IC50 [1]: > 100 µM
IC50 [2]: > 100 µM
CC50 (ARO; Homo sapiens, ARO, 48 h): > 200 µM
CC50 (U2OS; Homo sapiens, U2OS, 48 h): > 200 µM
solubility (physchem): 36 µM (≈ 9.3 µg/mL)

CCCCCCCc1ccc(C(=O)C=C(C)C)cc1
IC50 [1]: > 100 µM
IC50 [2]: > 100 µM
CC50 (ARO; Homo sapiens, ARO, 48 h): > 200 µM
CC50 (U2OS; Homo sapiens, U2OS, 48 h): > 200 µM
solubility (physchem): 24 µM (≈ 6.2 µg/mL)

CCCCCCc1ccc(C(=O)CCN(C2CCCCC2)C2CCCCC2)cc1
IC50 [1]: 16.5 µM
IC50 [2]: 12.7 µM

CCCCCCc1ccc(NC(=O)/C=C\C(=O)O)cc1
IC50 [1]: 17.5 µM
IC50 [2]: 20.3 µM
CC50 (ARO; Homo sapiens, ARO, 48 h): > 200 µM
CC50 (U2OS; Homo sapiens, U2OS, 48 h): 148 µM
solubility (physchem): 418 µM (≈ 115 µg/mL)

C=CC(=O)[C@H]1CC[C@H](CC(C)(C)C)CC1
IC50 [1]: 75.6 µM
IC50 [2]: 69.1 µM
CC50 (ARO; Homo sapiens, ARO, 48 h): 92.8 µM
CC50 (U2OS; Homo sapiens, U2OS, 48 h): 50.2 µM

CCCC(=O)Nc1cccc2c1CCCC2
IC50 [1]: 85.3 µM
IC50 [2]: 69.8 µM
CC50 (ARO; Homo sapiens, ARO, 48 h): 54.7 µM
CC50 (U2OS; Homo sapiens, U2OS, 48 h): 101 µM

C=CC(=O)c1ccc(CCCCCC)cc1
IC50 [1]: 28.1 µM and 45.2 µM
CC50 (ARO): 4.5 µM and 29.5 µM
CC50 (U2OS; Homo sapiens, U2OS, 48 h): 10.1 µM
CC50 (U2OS): 18.8 µM
Papp [3]: 38 ×10⁻⁶ cm/s
solubility (physchem): 36 µM (≈ 7.79 µg/mL)

C=CC(=O)c1ccc(CCCCCCC)cc1
IC50 [1]: 23 µM
IC50 [2]: 10.5 µM
CC50 (ARO; Homo sapiens, ARO, 48 h): 69.2 µM
CC50 (U2OS; Homo sapiens, U2OS, 48 h): 36.7 µM

C=CC(=O)c1ccc(CCCC)cc1
IC50 [1]: 71 µM
IC50 [2]: 66 µM
CC50 (ARO; Homo sapiens, ARO, 48 h): 9.9 µM
CC50 (U2OS; Homo sapiens, U2OS, 48 h): 25.6 µM

CCCCCCc1ccc(C(=O)CCN(CCCC)CCCC)cc1
IC50 [1]: 6.9 µM
IC50 [2]: 4.2 µM
CC50 (ARO; Homo sapiens, ARO, 48 h): 5.4 µM
CC50 (U2OS; Homo sapiens, U2OS, 48 h): 25.5 µM
solubility (physchem): 152 µM (≈ 52.5 µg/mL)

C=CC(=O)Oc1ccc(CCC)cc1
IC50 [1]: > 100 µM
IC50 [2]: 61 µM
CC50 (ARO; Homo sapiens, ARO, 48 h): 4.8 µM
CC50 (U2OS; Homo sapiens, U2OS, 48 h): 121 µM

CCCCCCCc1ccc(C(=O)/C=C/c2ccccc2)cc1
IC50 [1]: > 100 µM
IC50 [2]: > 100 µM
CC50 (ARO; Homo sapiens, ARO, 48 h): > 200 µM
CC50 (U2OS; Homo sapiens, U2OS, 48 h): 57 µM
solubility (physchem): 30 µM (≈ 9.19 µg/mL)

Reference: ChEMBL document CHEMBL1137577, “Inhibitors of the interaction of a thyroid hormone receptor and coactivators: preliminary structure-activity relationships” (J Med Chem, 2007)
